We go through one compound from paper PMC7396962 (Xenobiotica; the fate of foreign compounds in biological …, 2020).

Values after ≈ are worked out from the molar mass of the structure shown.

One data set addresses human carboxylesterase 2. Conditions: ref Li et al., 2015, cited from earlier work.
In another data set the test system is pooled HLM. Nature of the data set: Glucuronidation of CA in pooled HLM. In kind it is in vitro ADME, human. Conditions: higher than phase I metabolism. A digest of the protocol: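 Pooled human liver microsomes (1 mg/mL) with test compound 0.16–80 μM, UDPGA 3.5 mM, alamethicin 22 μg/mL, saccharolactone 4.4 mM and MgCl2 0.88 mM in Tris-HCl pH 7.4, 37 °C for 60 min. Phase I run in parallel with 1 mM NADPH. Metabolites quantified by UHPLC-UV (270 nm) as parent equivalents; kinetics fitted by model, CLint = Vmax/Km; triplicate.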

Data set [1] has as its system recombinant human UGT isoforms. Nature of the data set: Reaction phenotyping with twelve recombinant UGT isoforms. In kind it is in vitro ADME.
The subject of data set [2] is Hep3B hepatocellular carcinoma cell line. Conditions: cited from earlier work.
The test system of data set [3] is severe acute respiratory syndrome coronavirus papain-like protease. Conditions: read-out: inhibitory effects on severe acute respiratory syndrome coronavirus papain-like protease; cited from earlier work.
Data set [4] concerns expressed human CYP enzymes. Nature of the data set: Reaction phenotyping with twelve expressed CYP enzymes. In kind it is in vitro ADME. The procedure, abridged: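 Twelve expressed human CYPs (1–1.2 mg/mL) with test compound 0.16–80 μM, NADPH 1 mM and MgCl2 in 50 mM Tris-HCl pH 7.4, 37 °C, 60 min. Controls lacked NADPH. Acetonitrile quench, then UHPLC-UV/Q-TOF MS. Formation rates given as pmol/min/mg protein. Kinetics fitted after Eadie–Hofstee inspection; CLint = Vmax/Km; triplicate.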

The target of a further data set is T1, CYP2C8 (Homo sapiens, UniProt P10632).
T1 sequence (P10632 1-490): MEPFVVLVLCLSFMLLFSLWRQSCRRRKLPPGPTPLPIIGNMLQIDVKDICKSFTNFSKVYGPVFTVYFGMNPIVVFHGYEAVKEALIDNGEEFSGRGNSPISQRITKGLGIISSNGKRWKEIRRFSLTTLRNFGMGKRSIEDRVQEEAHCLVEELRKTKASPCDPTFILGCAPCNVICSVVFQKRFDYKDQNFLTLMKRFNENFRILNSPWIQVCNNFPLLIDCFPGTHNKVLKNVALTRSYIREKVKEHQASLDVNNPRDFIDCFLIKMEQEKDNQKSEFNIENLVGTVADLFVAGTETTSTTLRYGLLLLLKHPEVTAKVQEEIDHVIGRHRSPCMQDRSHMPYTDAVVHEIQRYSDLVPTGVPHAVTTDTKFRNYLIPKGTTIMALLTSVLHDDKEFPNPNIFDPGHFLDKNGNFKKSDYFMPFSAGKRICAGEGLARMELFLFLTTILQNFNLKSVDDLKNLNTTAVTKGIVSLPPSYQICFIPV
In kind it is in vitro ADME. Conditions: panel of HLMs (n = 9), substrate 10 μM, p = 0.001. A digest of the protocol: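 Nine individual human liver microsomes (1 mg/mL) each incubated with test compound at 10 μM plus 1 mM NADPH, pH 7.4, 37 °C, 60 min. Oxidation rates correlated by linear regression (r) with each donor's paclitaxel 6-hydroxylation activity. p < 0.05 taken as significant.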

The conditions of data set [5]: rat, in vivo; cited from earlier work.
Data set [6] deals with T2, UGT1A1 (Homo sapiens, UniProt P22309).
T2 sequence (P22309 26-533): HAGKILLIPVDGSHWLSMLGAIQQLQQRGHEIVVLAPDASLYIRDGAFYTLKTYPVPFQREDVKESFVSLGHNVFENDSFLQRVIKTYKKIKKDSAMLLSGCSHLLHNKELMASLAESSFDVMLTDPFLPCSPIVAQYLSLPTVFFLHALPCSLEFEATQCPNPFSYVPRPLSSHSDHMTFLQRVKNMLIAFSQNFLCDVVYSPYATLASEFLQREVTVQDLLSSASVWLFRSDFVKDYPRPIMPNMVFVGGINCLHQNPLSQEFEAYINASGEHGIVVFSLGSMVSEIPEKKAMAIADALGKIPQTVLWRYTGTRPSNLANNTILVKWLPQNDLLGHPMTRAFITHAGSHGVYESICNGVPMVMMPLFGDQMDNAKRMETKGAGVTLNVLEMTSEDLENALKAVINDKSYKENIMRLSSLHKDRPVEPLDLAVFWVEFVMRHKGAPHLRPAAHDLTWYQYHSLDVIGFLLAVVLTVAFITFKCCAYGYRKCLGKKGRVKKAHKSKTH
In kind it is in vitro ADME. Conditions: panel of HLMs (n = 9), substrate 10 μM, p = 0.049.

The subject of data set [7] is HepG2 hepatocellular carcinoma cell line. Conditions: cited from earlier work.
For data set [8], the target named is T3, UGT1A9 (Homo sapiens, UniProt O60656).
T3 sequence (O60656 26-530): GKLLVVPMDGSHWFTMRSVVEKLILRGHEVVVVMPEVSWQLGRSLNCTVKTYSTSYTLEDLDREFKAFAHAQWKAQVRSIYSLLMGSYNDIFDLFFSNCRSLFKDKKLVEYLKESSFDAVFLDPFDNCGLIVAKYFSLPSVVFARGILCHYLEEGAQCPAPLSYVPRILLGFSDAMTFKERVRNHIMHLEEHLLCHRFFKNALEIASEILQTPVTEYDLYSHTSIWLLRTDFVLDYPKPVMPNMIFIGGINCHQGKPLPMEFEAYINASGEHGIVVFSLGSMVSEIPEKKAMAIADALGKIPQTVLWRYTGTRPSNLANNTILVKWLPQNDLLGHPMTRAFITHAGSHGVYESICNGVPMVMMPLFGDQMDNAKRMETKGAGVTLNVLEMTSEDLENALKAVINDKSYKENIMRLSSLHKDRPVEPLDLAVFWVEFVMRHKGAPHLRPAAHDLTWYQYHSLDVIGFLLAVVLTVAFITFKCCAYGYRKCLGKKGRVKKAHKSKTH
Description: Glucuronidation of CA by recombinant UGT1A9. In kind it is in vitro ADME. The following applies: formation of the glucuronide from CA.

Data set [9] addresses T2, UGT1A1. Nature of the data set: Glucuronidation of CA by recombinant UGT1A1. The following applies: formation of the glucuronide from CA. In kind it is in vitro ADME.
Data set [10] addresses T3, UGT1A9. In kind it is in vitro ADME. The following applies: panel of HLMs (n = 9), substrate 10 μM, p = 0.015. A digest of the protocol: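 Test compound (10 μM) glucuronidated in each of nine individual human liver microsomes (1 mg/mL) with UDPGA and alamethicin, pH 7.4, 37 °C for 60 min. Rates regressed linearly against each donor's propofol O-glucuronidation activity; correlation coefficient r reported, p < 0.05 significant.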

A word on the Ki: it is a dissociation constant, usually derived from enzyme kinetics or from competition with a known ligand. On to `CC(C)=CCC/C(C)=C/Cc1cc(-c2coc3cc(O)ccc3c2=O)ccc1O` [CA, Corylifol A], for which the IC50 is 620 nM on human carboxylesterase 2 (read-out: IC50, human carboxylesterase 2) and 32.3 ± 3.2 µM in data set [3]. The Ki at human carboxylesterase 2 (read-out: Ki, human carboxylesterase 2) is 870 nM. Also, the “intrinsic clearance value of glucuronidation relative to phase I metabolism” value with pooled HLM was determined as 4 fold. Moreover, the “catalytic activity to CA-glucuronidation” value in data set [1] (UGT1A1, 1A7, 1A8 and 1A9) was “strong catalytic activity”; in data set [1] (UGT1A3, 1A4, 2B4 and 2B7), “weak catalytic activity”. In addition, the “IC50, cytotoxic activity” value was 13.5 µg/mL (≈ 34.6 µM) in data set [2] and 4.6 µg/mL (≈ 11.8 µM) in data set [7]. In addition, in data set [4] (CYP1A2, 1B1, 2A6, 2B6, 2E1, 3A4 and 3A5), the “metabolism of CA” value is on record as “cannot metabolize CA at all”. Moreover, the “CLint values (phase I metabolic activities)” value in data set [4] (range over CYP1A1, 2C8 and 2C19) is 13.01 to 49.36 µL/min/mg. The “correlation (r) between CA-mono-oxidation and paclitaxel-6-hydroxylation” value on CYP2C8 is reported as 0.921. In addition, the “distribution concentrations of CA at different nuclei” value in data set [5] was 260.63 to 493.29 ng·h/g. For the same compound, the “correlation (r) between CA-7-O-glucuronidation and β-estradiol-3-O-glucuronidation” value at UGT1A1 [6] was determined as 0.668. Further, the CLint amounted to 191.94 µL/min/mg at UGT1A9 [8] and 284.07 µL/min/mg at UGT1A1 [9]. Further, the “correlation (r) between CA-7-O-glucuronidation and propofol-O-glucuronidation” value at UGT1A9 [10] is reported as 0.771.
